Assay results from ChEMBL document CHEMBL4393692, “Thiazolidinone/thiazole based hybrids - New class of antitrypanosomal agents” (Eur J Med Chem, 2019).

Experiments:
[1] = system: Trypanosoma brucei gambiense; assay: Antitrypanosomal activity against bloodstream form of Trypanosoma brucei gambiense Feo reduction in parasite growth after 72 hrs by resazurin dye based fluorescence assay; assay type: functional, organism-based
Procedure, shortened: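 Bloodstream parasites cultured in HMI9 with 10% FCS at 37°C under 5% CO2. Log-phase cells harvested at 3000xg, plated at 10^5 cells/ml with dilutions from 10 down to 0.625 µg/ml (DMSO stocks) for 72 h. Resazurin added at 45 µM final, fluorescence read after a further 4 h. Inhibition vs DMSO control. IC50 from dose-response curve, mean ± SD of three independent experiments.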

[2] = Cytotoxicity against human AB943 cells assessed as reduction in cell viability after 5 days resazurin dye based fluorescence assay; conditions: 120 h
Procedure, shortened: (§1)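 Human primary fibroblasts grown in RPMI with 25 mM HEPES pH 7.3 and 10% FCS, 37°C, 5% CO2. After trypsinisation, seeded at 5000 cells/well and incubated 24 h. Then washed and exposed to two-fold drug dilutions, final DMSO below 1%, for 5 days. Resazurin added, fluorescence read (ex 530/em 590 nm) after 4 h. Growth inhibition vs DMSO control. SI = IC50 fibroblast / IC50 T. b. gambiense.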

[3] = Selectivity index, ratio of IC50 for human AB943 cells to IC50 of bloodstream form of Trypanosoma brucei gambiense Feo; assay type: toxicity; conditions: read-out: Ratio IC50; procedure, shortened: as §1

| Compound | IC50 [1] [µM] | IC50 [2] [µM] | selectivity ratio [3] |
| --- | --- | --- | --- |
| CCc1nn2c(/C=N/N=C3\SC(CC)C(=O)N3c3ccc(O)cc3)c(-c3ccc(Br)cc3)nc2s1 (stereo unspecified) | 1.5 | – | – |
| CCc1nn2c(/C=N/N=c3\scc(-c4ccc(Br)cc4)n3-c3ccc(O)cc3)c(-c3ccc(Br)cc3)nc2s1 | 0.476 | > 70 | > 150 |
| CC(=O)OCCC1S/C(=N\N=C\c2c(-c3ccc(Cl)cc3)[nH]c3ccccc23)N(Cc2ccco2)C1=O (stereo unspecified) | 1.59 | – | – |
| C=CCSc1nn2c(/C=N/NC(=S)Nc3ccc(O)cc3)c(-c3ccccc3)nc2s1 | > 50 | – | – |
| CC1S/C(=N\N=C\c2c(-c3ccc([N+](=O)[O-])cc3)[nH]c3ccccc23)NC1=O (stereo unspecified) | 4.7 | – | – |
| CCC1S/C(=N\N=C\c2c(-c3ccc(Cl)cc3)[nH]c3ccccc23)N(Cc2ccco2)C1=O (stereo unspecified) | 1.71 | – | – |
| CCc1nn2c(C=O)c(-c3ccccc3)nc2s1 | > 40 | – | – |
| CC1S/C(=N\N=C\c2c(-c3ccc(Br)cc3)[nH]c3ccccc23)NC1=O (stereo unspecified) | 1.35 | – | – |
| C=CCSc1nn2c(/C=N/N=C3/NC(=O)C(CCOC(C)=O)S3)c(-c3ccccc3)nc2s1 (stereo unspecified) | 5.7 | 19.2 | 3 |
| CCOC(=O)c1s/c(=N\N=C\c2c(-c3ccc(Br)cc3)nc3sc(CC)nn23)n(-c2ccc(O)cc2)c1C | 1 | – | – |
| C=CCSc1nn2c(/C=N/N=C3/NC(=O)C(CC(=O)O)S3)c(-c3ccccc3)nc2s1 (stereo unspecified) | > 20 | – | – |
| CCc1nn2c(/C=N/N=c3/[nH]c(-c4ccc([N+](=O)[O-])cc4)cs3)c(-c3ccc(Br)cc3)nc2s1 | 9.2 | – | – |
| CCOC(=O)c1s/c(=N\N=C\c2c(-c3ccc(Br)cc3)nc3sc(CC)nn23)[nH]c1C | 7.4 | – | – |
| CCc1nn2c(/C=N/N=c3/[nH]c(-c4ccc(Br)cc4)cs3)c(-c3ccc([N+](=O)[O-])cc3)nc2s1 | 1.2 | > 90 | > 70 |
| CCc1nn2c(/C=N/N=C3\SC(C)C(=O)N3c3ccc(O)cc3)c(-c3ccc(Br)cc3)nc2s1 (stereo unspecified) | 1.5 | – | – |
| O=[N+]([O-])c1ccc(-c2[nH]c3ccccc3c2/C=N/Nc2nc(-c3ccccc3)cs2)cc1 | 6 | – | – |
| C=CCSc1nn2c(/C=N/N=C3\SC(C)C(=O)N3c3ccc(O)cc3)c(-c3ccccc3)nc2s1 (stereo unspecified) | > 20 | – | – |
| CCc1nn2c(/C=N/N=C3\SC(CC)C(=O)N3c3ccc(O)cc3)c(-c3ccccc3)nc2s1 (stereo unspecified) | > 20 | – | – |
| CCOC(=O)c1s/c(=N\N=C\c2c(-c3ccccc3)nc3sc(CC)nn23)n(-c2ccc(O)cc2)c1C | 0.745 | 51.5 | 69 |
| CCc1nn2c(/C=N/N=C3/NC(=O)C(CCOC(C)=O)S3)c(-c3ccccc3)nc2s1 (stereo unspecified) | 11.8 | – | – |
| CCc1nn2c(/C=N/NC(N)=S)c(-c3ccc([N+](=O)[O-])cc3)nc2s1 | > 25 | – | – |
| CCc1nn2c(/C=N/N=C3\SC(C)C(=O)N3c3ccc(O)cc3)c(-c3ccccc3)nc2s1 (stereo unspecified) | 4.8 | – | – |
| CCc1nn2c(/C=N/NC(=S)Nc3ccc(O)cc3)c(-c3ccc([N+](=O)[O-])cc3)nc2s1 | 14.8 | – | – |
| CCc1nn2c(/C=N/N=C3\SC(CCOC(C)=O)C(=O)N3c3ccc(O)cc3)c(-c3ccccc3)nc2s1 (stereo unspecified) | 2.7 | – | – |
| CCC1S/C(=N\N=C\c2c(-c3ccc(Cl)cc3)[nH]c3ccccc23)NC1=O (stereo unspecified) | 1.42 | – | – |
| CCc1nn2c(/C=N/NC(N)=S)c(-c3ccccc3)nc2s1 | 20.9 | – | – |

| Compound | IC50 [1] [µM] | IC50 [2] [µM] | selectivity ratio [3] |
| --- | --- | --- | --- |
| Clc1ccc(-c2[nH]c3ccccc3c2/C=N/Nc2nc(-c3ccc(Br)cc3)cs2)cc1 | 1.52 | – | – |
| CCc1nn2c(/C=N/N=C3/NC(=O)C(CC)S3)c(-c3ccc([N+](=O)[O-])cc3)nc2s1 (stereo unspecified) | > 20 | – | – |
| CCc1nn2c(/C=N/N=C3/NC(=O)C(CC)S3)c(-c3ccccc3)nc2s1 (stereo unspecified) | 3.7 | – | – |
| O=[N+]([O-])c1ccc(-c2[nH]c3ccccc3c2/C=N/N=c2\scc(-c3ccc([N+](=O)[O-])cc3)n2-c2ccc(O)cc2)cc1 | 1.5 | – | – |
| CCc1nn2c(/C=N/N=C3\SC(CCOC(C)=O)C(=O)N3c3ccc(O)cc3)c(-c3ccc(Br)cc3)nc2s1 (stereo unspecified) | 1 | 11.2 | 11 |
| C=CCSc1nn2c(/C=N/N=C3\SC(CC)C(=O)N3c3ccc(O)cc3)c(-c3ccccc3)nc2s1 (stereo unspecified) | 3.6 | > 90 | > 26 |
| CCc1nn2c(/C=N/N=C3/NC(=O)C(CCOC(C)=O)S3)c(-c3ccc(Br)cc3)nc2s1 (stereo unspecified) | 3.2 | – | – |
| O=C1N/C(=N/N=C/c2c(-c3ccc(Br)cc3)[nH]c3ccccc23)SC1CCO (stereo unspecified) | 3.34 | – | – |
| CC(=O)OCCC1S/C(=N\N=C\c2c(-c3ccc(Cl)cc3)[nH]c3ccccc23)N(c2ccc(O)cc2)C1=O (stereo unspecified) | 0.38 | > 90 | > 240 |
| CCC1S/C(=N\N=C\c2c(-c3ccc([N+](=O)[O-])cc3)[nH]c3ccccc23)NC1=O (stereo unspecified) | 6.2 | – | – |
| CCOC(=O)c1s/c(=N\N=C\c2c(-c3ccc([N+](=O)[O-])cc3)nc3sc(CC)nn23)n(-c2ccc(O)cc2)c1C | 0.639 | > 80 | > 130 |
| CC1S/C(=N\N=C\c2c(-c3ccc(Cl)cc3)[nH]c3ccccc23)N(c2ccc(O)cc2)C1=O (stereo unspecified) | 1.17 | – | – |
| CCOC(=O)c1sc(N/N=C/c2c(-c3ccc(Cl)cc3)[nH]c3ccccc23)nc1C | 0.53 | 20.5 | 39 |
| CCc1nn2c(/C=N/N=C3/NC(=O)C(C)S3)c(-c3ccccc3)nc2s1 (stereo unspecified) | > 25 | – | – |
| CCc1nn2c(/C=N/N=c3\scc(-c4ccc([N+](=O)[O-])cc4)n3-c3ccc(O)cc3)c(-c3ccc([N+](=O)[O-])cc3)nc2s1 | 2.6 | – | – |
| O=C1C(CCO)S/C(=N\N=C\c2c(-c3ccc(Cl)cc3)[nH]c3ccccc23)N1Cc1ccco1 (stereo unspecified) | 1.4 | 6.23 | 4 |
| CC1S/C(=N\N=C\c2c(-c3ccc(Cl)cc3)[nH]c3ccccc23)N(Cc2ccco2)C1=O (stereo unspecified) | 1.71 | – | – |
| CCc1nn2c(/C=N/NC(N)=S)c(-c3ccc(Br)cc3)nc2s1 | > 25 | – | – |
| CCC1S/C(=N\N=C\c2c(-c3ccc([N+](=O)[O-])cc3)[nH]c3ccccc23)N(c2ccc(O)cc2)C1=O (stereo unspecified) | 0.14 | 8.6 | 60 |
| C=CCSc1nn2c(/C=N/N=C3/NC(=O)CS3)c(-c3ccccc3)nc2s1 | 3.9 | – | – |
| CCOC(=O)c1sc(N/N=C/c2c(-c3ccc([N+](=O)[O-])cc3)[nH]c3ccccc23)nc1C | 0.74 | – | – |
| C=CCSc1nn2c(/C=N/NC(N)=S)c(-c3ccccc3)nc2s1 | 6.1 | – | – |
| C=CCSc1nn2c(/C=N/N=c3\sc(C(=O)OCC)c(C)n3-c3ccc(O)cc3)c(-c3ccccc3)nc2s1 | 0.631 | > 80 | > 130 |
| CC(=O)OCCC1S/C(=N\N=C\c2c(-c3ccc(Cl)cc3)[nH]c3ccccc23)NC1=O (stereo unspecified) | 1.34 | – | – |
| C=CCSc1nn2c(/C=N/N=C3/NC(=O)C(C)S3)c(-c3ccccc3)nc2s1 (stereo unspecified) | 4.4 | – | – |
| CCc1nn2c(/C=N/N=c3\scc(-c4ccccc4)n3-c3ccc(O)cc3)c(-c3ccccc3)nc2s1 | 3 | – | – |

| Compound | IC50 [1] [µM] | IC50 [2] [µM] | selectivity ratio [3] |
| --- | --- | --- | --- |
| CCc1nn2c(/C=N/N=C3/NC(=O)C(C)S3)c(-c3ccc(Br)cc3)nc2s1 (stereo unspecified) | 9.5 | – | – |
| CCc1nn2c(/C=N/N=c3/[nH]c(-c4ccc([N+](=O)[O-])cc4)cs3)c(-c3ccccc3)nc2s1 | 10.3 | – | – |
| C=CCSc1nn2c(/C=N/N=C3\SC(CCOC(C)=O)C(=O)N3c3ccc(O)cc3)c(-c3ccccc3)nc2s1 (stereo unspecified) | 1 | – | – |
| CCc1nn2c(/C=N/NC(=S)Nc3ccc(O)cc3)c(-c3ccc(Br)cc3)nc2s1 | 1.5 | – | – |
| CCc1nn2c(/C=N/N=C3\SC(CCOC(C)=O)C(=O)N3c3ccc(O)cc3)c(-c3ccc([N+](=O)[O-])cc3)nc2s1 (stereo unspecified) | 11.1 | – | – |
| CCOC(=O)c1s/c(=N\N=C\c2c(-c3ccc([N+](=O)[O-])cc3)nc3sc(CC)nn23)[nH]c1C | > 20 | – | – |
| CCc1nn2c(/C=N/N=c3/[nH]c(-c4ccc([N+](=O)[O-])cc4)cs3)c(-c3ccc([N+](=O)[O-])cc3)nc2s1 | 4.4 | – | – |
| C=CCSc1nn2cc(-c3ccccc3)nc2s1 | 27.2 | – | – |
| CC(=O)OCCC1S/C(=N\N=C\c2c(-c3ccc(Br)cc3)[nH]c3ccccc23)NC1=O (stereo unspecified) | 1.36 | – | – |
| CCc1nn2c(/C=N/N=C3/NC(=O)CS3)c(-c3ccccc3)nc2s1 | 18 | – | – |
| CCC1S/C(=N\N=C\c2c(-c3ccc(Br)cc3)[nH]c3ccccc23)NC1=O (stereo unspecified) | 1.5 | – | – |
| CCc1nn2c(/C=N/N=C3\SCC(=O)N3c3ccc(O)cc3)c(-c3ccccc3)nc2s1 | 9.2 | – | – |
| CCOC(=O)CSc1nn2c(/C=N/N=C3/NC(=O)C(CC)S3)c(-c3ccccc3)nc2s1 (stereo unspecified) | 9.2 | – | – |
| CCOC(=O)CSc1nn2c(/C=N/N=C3/NC(=O)C(C)S3)c(-c3ccccc3)nc2s1 (stereo unspecified) | 3.9 | – | – |
| CCOC(=O)CSc1nn2cc(-c3ccccc3)nc2s1 | > 30 | – | – |
| CCc1nn2cc(-c3ccccc3)nc2s1 | > 40 | – | – |
| C=CCSc1nn2c(/C=N/N=C3\SCC(=O)N3c3ccc(O)cc3)c(-c3ccccc3)nc2s1 | > 20 | – | – |
| CCOC(=O)c1s/c(=N\N=C\c2c(-c3ccccc3)nc3sc(CC)nn23)[nH]c1C | 2.7 | – | – |
| C=CCSc1nn2c(/C=N/N=C3/NC(=O)C(CC)S3)c(-c3ccccc3)nc2s1 (stereo unspecified) | 20.6 | – | – |
| CCc1nn2c(/C=N/N=C3/NC(=O)C(CC)S3)c(-c3ccc(Br)cc3)nc2s1 (stereo unspecified) | 13.8 | – | – |
| O=C1CS/C(=N\N=C\c2c(-c3ccc(Cl)cc3)[nH]c3ccccc23)N1Cc1ccco1 | 7.31 | – | – |
| C=CCSc1nn2c(C=O)c(-c3ccccc3)nc2s1 | 23.4 | – | – |
| CCc1nn2c(/C=N/N=c3\scc(-c4ccc(Br)cc4)n3-c3ccc(O)cc3)c(-c3ccc([N+](=O)[O-])cc3)nc2s1 | 0.594 | – | – |
| CCc1nn2c(/C=N/N=C3/NC(=O)C(CCOC(C)=O)S3)c(-c3ccc([N+](=O)[O-])cc3)nc2s1 (stereo unspecified) | 16.2 | – | – |
| CCc1nn2c(/C=N/NC(=S)Nc3ccc(O)cc3)c(-c3ccccc3)nc2s1 | 2.6 | – | – |
